How the values were obtained:
Leishmania major = experiment: Antileishmanial activity against Leishmania major promastigotes assessed as inhibition of [3H]thymidine uptake after 2 hrs by liquid scintillation counting; format: functional, organism-based
Outline: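 WHO reference vaccine strain promastigotes kept at 26 °C in RPMI 1640 with 25 mM HEPES, 4 mM L-glutamine, gentamicin, 10% heat-inactivated FCS. Compounds from DMSO stock diluted in medium, incubated with 1 × 10^7 promastigotes/mL for 2 h; [3H]thymidine then added, 18 h further incubation, harvest, scintillation counting of incorporated label.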

[1] = Cytotoxicity against drug-sensitive human KB-3-1 cells after 48 hrs by MTS/PMS assay; format: functional, cell-based; details: KB 3-1, 48 h
Outline: (§1)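 Mycoplasma-free KB-3-1 and vinblastine-selected KB-V1 (passages 5-15, no vinblastine pressure) in DMEM/10% FBS, 37 °C, 5% CO2. Seeded 4 × 10^3 (KB-3-1) or 7 × 10^3 (KB-V1) cells/well, 24 h preincubation, then 48 h with compounds (DMSO ≤0.25%). MTS/PMS read at 492 nm after ~50 min; six repeats per concentration, IC50 from ≥3 independent determinations on different passages.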

[2] = Cytotoxicity against multidrug-resistant human KBV1 cells after 48 hrs by MTS/PMS assay; format: functional, cell-based; details: KB-V1, 48 h; outline: as §1
PBMC = experiment: Inhibition of phytohemagglutininin A-stimulated human PBMC proliferation assessed as decrease in [14C]thymidine incorporation; format: functional, cell-based
Plasmodium falciparum = experiment: Antimalarial activity after 24 hrs against chloroquine-sensitive Plasmodium falciparum 3D7 by [3H]phenylalanine uptake
[3] = Resistance index, ratio of IC50 for multidrug-resistant human KBV1 cells to IC50 for drug-sensitive human KB-3-1 cells; format: functional

Structure (SMILES)	IC50 (Leishmania major) [µM]	IC50 [1] [µM]	IC50 [2] [µM]	IC50 (PBMC) [µM]	IC50 (Plasmodium falciparum) [µM]	Ratio IC50 [3]
C[C@H]1COC2=C1C(=O)C(=O)c1c2ccc2c1[C@H](O)CCC2(C)C	46.7	5	5.6	16	26.9	
CC(C)C1=Cc2ccc3c(c2C(=O)C1=O)C(=O)CCC3(C)C	17.9	46.6	47.8	44.6	13	
C[C@H]1COC2=C1C(=O)C(=O)c1c2ccc2c1C(=O)CCC2(C)C	25.7			12.4	17.6	
C[C@@H]1[C@H](O)[C@@H](C)/C=C/C=C/C=C/C=C/C=C/C=C/C=C/[C@H](O[C@@H]2O[C@H](C)[C@@H](O)[C@H](N)[C@@H]2O)C[C@@H]2O[C@](O)(C[C@@H](O)C[C@@H](O)[C@H](O)CC[C@@H](O)C[C@@H](O)CC(=O)O[C@H]1C)C[C@H](O)[C@H]2C(=O)O [AMPHOTERICIN B]	0.16					
C[C@H]1COC2=C1C(=O)C(=O)c1c2ccc2c1CCCC2(C)C [CRYPTOTANSHINONE]	18.4	6.9	7.5	37.4	12.5	
COC(=O)c1ccccc1-c1c2ccc(=N)cc-2oc2cc(N)ccc12.Cl [RHODAMINE123]		1.6	> 500			500
CC[C@]1(O)C[C@@H]2CN(CCc3c([nH]c4ccccc34)[C@@](C(=O)OC)(c3cc4c(cc3OC)N(C)[C@H]3[C@@](O)(C(=O)OC)[C@H](OC(C)=O)[C@]5(CC)C=CCN6CC[C@]43[C@@H]65)C2)C1 [VINBLASTINE]						210
